ChEMBL document CHEMBL4196006, “Aryl thiosemicarbazones for the treatment of trypanosomatidic infections” (Eur J Med Chem, 2018)
Activity calls are given as the source filed them. The calls are words filed in the database; no cut-off is given here.

Columns and labels:
[1] = Cytotoxicity against human U2OS cells assessed as viable cells at 50 uM after 72 hrs by MTT assay relative to control; assay type: cell-based; conditions: read-out: Activity
[2] = Cytotoxicity against human WI38 cells assessed as growth inhibition at 10 uM after 48 hrs by CellTiter-Glo assay relative to control; values are per cent of control; conditions: WI38 cells
[3] = Cytotoxicity against human A549 cells assessed as growth inhibition at 10 uM after 48 hrs by CellTiter-Glo assay relative to control; values are per cent of control; conditions: A549 cells
[4] = Cytotoxicity against human U2OS cells assessed as decrease in viable cells after 72 hrs by cell number count in anti-T. cruzi high content imaging assay; conditions: U2OS cells
[5] = Cytotoxicity against human 786-O cells assessed as inhibition of mitochondrial viability at 10 uM after 6 hrs by CMXRos staining based assay relative to control; assay type: cell-based, 786-0; conditions: read-out: INH
Summary of the method: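 Mitochondrial toxicity monitored by MitoTracker Red CMXRos uptake and high-content imaging; compound at 10 μM, triplicate.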

Aurora kinase B = Aurora kinase B (Homo sapiens, UniProt Q96GD4); experiment: Inhibition of recombinant full-length human aurora B kinase expressed in baculovirus system at 10 uM using MBP as substrate incubated for 45 mins by ADP-glo kinase assay; conditions: probe MBP
Aurora kinase B, sequence (Q96GD4 whole entry): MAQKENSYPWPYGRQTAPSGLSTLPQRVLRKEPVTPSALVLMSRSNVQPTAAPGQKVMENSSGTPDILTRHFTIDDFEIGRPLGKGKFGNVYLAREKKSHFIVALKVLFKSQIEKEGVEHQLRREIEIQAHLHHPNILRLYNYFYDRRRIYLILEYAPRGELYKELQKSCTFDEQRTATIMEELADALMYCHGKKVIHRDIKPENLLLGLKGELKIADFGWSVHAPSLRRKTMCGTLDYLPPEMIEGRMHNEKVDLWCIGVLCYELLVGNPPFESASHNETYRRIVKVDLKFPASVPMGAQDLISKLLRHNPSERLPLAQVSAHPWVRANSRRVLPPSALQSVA
Summary of the method: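 Aurora B activity measured as ADP formation via coupled luciferase ADP-Glo luminescence; single-point at 10 μM, triplicate.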

[6] = molecular target: T1, Pteridine reductase, putative (Trypanosoma brucei) (UniProt Q581W1); experiment: Inhibition of Trypanosoma brucei PTR1 at 50 uM using H2B as substrate in presence of NADPH by photometric analysis relative to control
T1 sequence (whole entry): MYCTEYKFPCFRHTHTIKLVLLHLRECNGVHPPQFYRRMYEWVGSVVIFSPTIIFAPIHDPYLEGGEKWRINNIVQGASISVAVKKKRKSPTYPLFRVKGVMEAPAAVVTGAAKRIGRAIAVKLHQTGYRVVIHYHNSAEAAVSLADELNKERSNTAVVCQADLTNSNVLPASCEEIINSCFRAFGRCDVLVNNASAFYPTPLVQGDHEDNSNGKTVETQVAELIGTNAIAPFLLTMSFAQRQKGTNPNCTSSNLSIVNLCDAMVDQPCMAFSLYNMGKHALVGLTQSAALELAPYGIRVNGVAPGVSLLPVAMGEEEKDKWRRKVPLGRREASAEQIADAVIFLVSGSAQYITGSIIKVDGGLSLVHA

[7] = molecular target: T2, Pteridine reductase 1 (Leishmania major) (UniProt Q01782); experiment: Inhibition of Leishmania major PTR1 at 50 uM using H2B as substrate in presence of NADPH by photometric analysis relative to control
T2 sequence (whole entry): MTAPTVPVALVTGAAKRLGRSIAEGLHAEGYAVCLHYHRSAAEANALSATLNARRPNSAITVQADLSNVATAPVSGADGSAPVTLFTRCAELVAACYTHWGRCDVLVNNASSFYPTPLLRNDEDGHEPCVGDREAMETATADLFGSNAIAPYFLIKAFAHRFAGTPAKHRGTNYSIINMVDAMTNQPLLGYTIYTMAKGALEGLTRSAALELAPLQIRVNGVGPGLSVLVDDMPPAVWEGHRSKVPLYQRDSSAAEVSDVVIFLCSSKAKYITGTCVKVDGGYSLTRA

Trypanosoma cruzi [8] = experiment: Antitrypanosomal activity against Trypanosoma cruzi amastigote form infected in human U2OS cells assessed as parasite growth inhibition after 72 hrs; assay type: functional, organism-based
Summary of the method: (§1)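 U2OS monolayers grown for 24 h, then infected with tissue-derived trypomastigotes of T. cruzi Y strain. Compounds were added 24 h after infection at 50 μM (single-point) or in dose-response, with 72 h exposure. Plates were fixed, stained and analysed by high-content imaging; activity was normalized to infected and non-infected controls. Means of at least two experiments; benznidazole as reference.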

CYP2C19 = CYP2C19 (Homo sapiens, UniProt P33261); experiment: Inhibition of human microsomal CYP2C19 expressed in baculovirus infected BTI-TN-5B1-4 cells at 10 uM incubated for 30 mins by luciferase assay relative to control; assay type: ADME
CYP2C19, sequence (P33261 whole entry): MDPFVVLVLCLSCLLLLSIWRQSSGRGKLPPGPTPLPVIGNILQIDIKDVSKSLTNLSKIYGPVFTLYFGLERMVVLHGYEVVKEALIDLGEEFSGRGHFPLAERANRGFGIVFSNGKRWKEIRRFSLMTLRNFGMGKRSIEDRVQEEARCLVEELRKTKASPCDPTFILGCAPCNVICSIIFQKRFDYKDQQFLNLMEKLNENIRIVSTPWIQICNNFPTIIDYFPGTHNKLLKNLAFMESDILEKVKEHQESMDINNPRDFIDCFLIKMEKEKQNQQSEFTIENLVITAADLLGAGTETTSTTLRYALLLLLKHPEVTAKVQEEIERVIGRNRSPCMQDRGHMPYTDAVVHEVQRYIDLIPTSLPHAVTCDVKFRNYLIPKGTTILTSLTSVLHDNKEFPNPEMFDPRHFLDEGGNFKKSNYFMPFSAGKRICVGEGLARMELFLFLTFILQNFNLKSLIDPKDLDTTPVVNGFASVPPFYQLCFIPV
Summary of the method: (§2)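 CYP1A2, 2C9, 2C19, 2D6 and 3A4 in microsomes from baculovirus-infected insect cells, each with a P450-Glo luminogenic substrate. Inhibition read as loss of light; single-point at 10 μM, triplicate.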

Trypanosoma cruzi [9] = experiment: Antitrypanosomal activity against Trypanosoma cruzi amastigote form infected in human U2OS cells assessed as parasite growth inhibition at 50 uM after 72 hrs relative to control; assay type: functional; conditions: read-out: GI; summary of the method: as §1
hERG (KCNH2) = hERG (KCNH2) (Homo sapiens, UniProt Q12809); experiment: Inhibition of human ERG at 10 uM incubated for 2 hrs by fluorescence polarisation assay relative to control
hERG (KCNH2), sequence (Q12809 whole entry): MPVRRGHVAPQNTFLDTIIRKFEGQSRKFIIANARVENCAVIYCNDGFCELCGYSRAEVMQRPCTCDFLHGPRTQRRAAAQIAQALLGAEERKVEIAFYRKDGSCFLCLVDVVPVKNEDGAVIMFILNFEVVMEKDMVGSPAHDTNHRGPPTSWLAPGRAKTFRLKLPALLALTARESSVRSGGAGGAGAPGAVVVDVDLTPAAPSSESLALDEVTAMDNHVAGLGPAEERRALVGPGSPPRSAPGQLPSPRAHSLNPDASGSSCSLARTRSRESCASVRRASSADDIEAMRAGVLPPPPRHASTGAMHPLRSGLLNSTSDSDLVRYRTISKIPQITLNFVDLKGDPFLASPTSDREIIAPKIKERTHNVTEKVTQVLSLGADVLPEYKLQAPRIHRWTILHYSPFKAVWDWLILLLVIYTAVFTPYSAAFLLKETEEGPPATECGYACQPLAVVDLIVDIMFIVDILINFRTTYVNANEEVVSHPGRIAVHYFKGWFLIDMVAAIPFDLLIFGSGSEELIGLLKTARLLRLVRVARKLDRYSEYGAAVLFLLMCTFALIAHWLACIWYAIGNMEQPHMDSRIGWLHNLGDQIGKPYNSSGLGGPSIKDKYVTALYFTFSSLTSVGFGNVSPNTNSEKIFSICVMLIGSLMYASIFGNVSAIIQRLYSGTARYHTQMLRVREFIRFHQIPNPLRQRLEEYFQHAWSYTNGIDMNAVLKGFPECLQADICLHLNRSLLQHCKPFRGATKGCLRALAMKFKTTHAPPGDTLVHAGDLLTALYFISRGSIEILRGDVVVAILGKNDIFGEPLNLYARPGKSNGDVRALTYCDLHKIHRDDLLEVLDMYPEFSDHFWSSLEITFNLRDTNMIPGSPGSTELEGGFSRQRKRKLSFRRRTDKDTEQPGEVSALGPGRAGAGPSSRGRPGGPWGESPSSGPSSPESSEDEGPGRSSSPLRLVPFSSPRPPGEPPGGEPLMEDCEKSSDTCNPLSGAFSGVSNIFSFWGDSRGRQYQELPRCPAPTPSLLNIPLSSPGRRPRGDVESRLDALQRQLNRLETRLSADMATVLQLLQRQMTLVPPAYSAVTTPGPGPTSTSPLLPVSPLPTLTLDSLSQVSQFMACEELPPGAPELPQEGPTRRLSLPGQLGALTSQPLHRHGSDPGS

Trypanosoma brucei [10] = experiment: Antitrypanosomal activity against Trypanosoma brucei Lister 427 bloodstream form at 10 uM after 72 hrs by resazurin dye-based assay relative to control; assay type: functional
CYP2C9 = CYP2C9 (Homo sapiens, UniProt P11712); experiment: Inhibition of human microsomal CYP2C9 expressed in baculovirus infected BTI-TN-5B1-4 cells at 10 uM incubated for 30 mins by luciferase assay relative to control; assay type: ADME; summary of the method: as §2
CYP2C9, sequence (P11712 whole entry): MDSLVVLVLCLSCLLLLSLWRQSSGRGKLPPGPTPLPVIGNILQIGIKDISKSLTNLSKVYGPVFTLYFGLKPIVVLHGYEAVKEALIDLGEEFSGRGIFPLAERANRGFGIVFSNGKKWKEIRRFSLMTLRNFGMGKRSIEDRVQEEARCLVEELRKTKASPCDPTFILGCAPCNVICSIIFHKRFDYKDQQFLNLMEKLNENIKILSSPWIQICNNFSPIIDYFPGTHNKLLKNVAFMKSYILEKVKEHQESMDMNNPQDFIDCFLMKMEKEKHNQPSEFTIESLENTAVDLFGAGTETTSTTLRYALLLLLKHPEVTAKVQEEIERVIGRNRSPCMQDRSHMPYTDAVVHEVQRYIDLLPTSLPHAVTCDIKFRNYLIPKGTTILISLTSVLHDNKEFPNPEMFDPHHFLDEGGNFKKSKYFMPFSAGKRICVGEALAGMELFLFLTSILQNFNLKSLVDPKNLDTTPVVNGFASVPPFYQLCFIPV

Trypanosoma brucei [11] = experiment: Potentiation of methotrexate-induced antitrypanosomal activity against Trypanosoma brucei Lister 427 bloodstream form at 10 uM after 72 hrs by resazurin dye-based assay relative to control; assay type: functional
CYP2D6 = CYP2D6 (Homo sapiens, UniProt P10635); experiment: Inhibition of human microsomal CYP2D6 expressed in baculovirus infected BTI-TN-5B1-4 cells at 10 uM incubated for 30 mins by luciferase assay relative to control; assay type: ADME; summary of the method: as §2
CYP2D6, sequence (P10635 whole entry): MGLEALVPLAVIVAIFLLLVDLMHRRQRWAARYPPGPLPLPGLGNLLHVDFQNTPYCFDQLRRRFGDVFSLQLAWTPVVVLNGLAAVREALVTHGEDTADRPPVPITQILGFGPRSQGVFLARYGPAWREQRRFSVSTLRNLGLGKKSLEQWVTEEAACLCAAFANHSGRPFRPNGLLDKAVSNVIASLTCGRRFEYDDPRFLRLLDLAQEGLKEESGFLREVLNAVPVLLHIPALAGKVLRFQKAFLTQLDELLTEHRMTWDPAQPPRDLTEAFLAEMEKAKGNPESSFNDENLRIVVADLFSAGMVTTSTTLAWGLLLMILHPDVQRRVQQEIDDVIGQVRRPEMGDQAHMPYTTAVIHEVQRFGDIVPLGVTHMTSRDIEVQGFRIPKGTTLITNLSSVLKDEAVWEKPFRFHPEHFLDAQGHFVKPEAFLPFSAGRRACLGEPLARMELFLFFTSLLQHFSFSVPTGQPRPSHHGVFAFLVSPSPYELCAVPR

Trypanosoma brucei [12] = experiment: Potentiation of methotrexate-induced antitrypanosomal activity against Trypanosoma brucei Lister 427 bloodstream form at 10 uM after 72 hrs by resazurin dye-based assay; assay type: functional
CYP1A2 = molecular target: T3, CYP1A2 (Homo sapiens, UniProt P05177); experiment: Inhibition of human microsomal CYP1A2 expressed in baculovirus infected BTI-TN-5B1-4 cells at 10 uM incubated for 30 mins by luciferase assay relative to control; assay type: ADME; summary of the method: as §2
T3 sequence (P05177 whole entry): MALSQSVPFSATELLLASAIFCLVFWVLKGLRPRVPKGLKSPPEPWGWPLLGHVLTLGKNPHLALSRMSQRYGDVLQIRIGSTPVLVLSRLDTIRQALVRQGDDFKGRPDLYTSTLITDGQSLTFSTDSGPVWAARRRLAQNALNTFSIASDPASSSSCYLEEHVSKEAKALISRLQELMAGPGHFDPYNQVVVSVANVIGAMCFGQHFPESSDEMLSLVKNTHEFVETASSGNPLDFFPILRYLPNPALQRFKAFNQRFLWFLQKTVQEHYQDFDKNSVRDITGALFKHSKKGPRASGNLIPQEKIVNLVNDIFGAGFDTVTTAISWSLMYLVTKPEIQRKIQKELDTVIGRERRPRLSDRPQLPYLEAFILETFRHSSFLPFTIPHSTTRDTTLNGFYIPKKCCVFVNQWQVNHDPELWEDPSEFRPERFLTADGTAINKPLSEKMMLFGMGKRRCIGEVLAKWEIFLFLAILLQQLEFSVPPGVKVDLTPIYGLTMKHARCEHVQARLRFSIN

Leishmania infantum = experiment: Antileishmanial activity against Leishmania infantum amastigote form assessed as parasite growth inhibition at 50 uM after 72 hrs by steady-Glo reagent based assay relative to control; assay type: functional; conditions: for inhibition of growth at 50 µM: read-out: GI
Summary of the method: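 Intramacrophage L. infantum amastigotes in THP-1-derived macrophages, tested at 50 μM or in dose-response. Plates held 72 h at 37 °C, 5% CO2. Medium was replaced by PBS, macrophages lysed, and parasites read by Steady-Glo luminescence. High-content imaging gave host cell number, infection ratio (infected/total cells) and parasites per infected cell. Values are means of at least two independent experiments.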

[13] = Cytotoxicity against human THP1 cells assessed as viable cells at 100 uM after 72 hrs by MTT assay relative to control; assay type: cell-based, THP-1; conditions: read-out: Activity
Summary of the method: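 THP-1-derived macrophages exposed to compounds for 72 h, tested at 100 μM or in dose-response; viability read by MTT colorimetric assay.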

[14] = Selectivity index, ratio of CC50 for human U2OS cells to EC50 for Trypanosoma cruzi amastigote form; assay type: toxicity; conditions: read-out: Ratio CC50/EC50
Summary of the method: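 Selectivity index = CC50 in the human host or cytotoxicity cell line divided by parasite EC50.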

Trypanosoma brucei [15] = experiment: Antitrypanosomal activity against Trypanosoma brucei Lister 427 bloodstream form assessed as parasite growth inhibition at 50 uM after 72 hrs by SYBR Green assay relative to control; assay type: functional; conditions: for inhibition of growth at 50 µM: Lister 427, 72 h, read-out: GI
CYP3A4 = CYP3A4 (Homo sapiens, UniProt P08684); experiment: Inhibition of human microsomal CYP3A4 expressed in baculovirus infected BTI-TN-5B1-4 cells at 10 uM incubated for 30 mins by luciferase assay relative to control; assay type: ADME; summary of the method: as §2
CYP3A4, sequence (P08684 whole entry): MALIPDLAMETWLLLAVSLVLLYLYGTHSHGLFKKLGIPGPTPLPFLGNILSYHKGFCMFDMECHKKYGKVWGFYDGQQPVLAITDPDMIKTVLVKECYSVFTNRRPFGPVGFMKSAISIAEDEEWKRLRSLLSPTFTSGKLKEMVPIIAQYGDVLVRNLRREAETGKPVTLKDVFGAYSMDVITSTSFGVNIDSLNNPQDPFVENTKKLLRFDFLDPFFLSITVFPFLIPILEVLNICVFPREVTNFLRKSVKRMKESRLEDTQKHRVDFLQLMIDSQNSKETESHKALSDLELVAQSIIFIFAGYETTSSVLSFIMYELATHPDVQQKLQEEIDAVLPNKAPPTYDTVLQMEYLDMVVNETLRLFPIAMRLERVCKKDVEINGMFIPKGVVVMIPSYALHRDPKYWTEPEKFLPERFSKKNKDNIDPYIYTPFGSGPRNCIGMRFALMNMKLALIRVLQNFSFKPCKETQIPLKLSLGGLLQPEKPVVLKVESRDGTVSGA

Trypanosoma brucei [16] = experiment: Antitrypanosomal activity against Trypanosoma brucei Lister 427 bloodstream form after 72 hrs by SYBR Green assay; assay type: functional, organism-based; conditions: Lister 427, 72 h

inhibition at 0.75 h, 10 µM (Aurora kinase B) [%]	inhibition [6] [%]	inhibition [7] [%]	EC50 (Trypanosoma cruzi [8]) [nM]	inhibition at 0.5 h, 10 µM (CYP2C19) [%]	inhibition at 0.5 h, 10 µM (CYP2C9) [%]	inhibition at 0.5 h, 10 µM (CYP2D6) [%]	inhibition at 0.5 h, 10 µM (CYP1A2) [%]	Structure (SMILES)	viability at 72 h, 50 µM [1] [%]	cell growth (% of control) at 48 h, 10 µM [2] [%]	cell growth (% of control) at 48 h, 10 µM [3] [%]	CC50 at 72 h [4] [nM]	cytotoxicity at 6 h, 10 µM [5] [%]	inhibition of growth at 50 µM (Trypanosoma cruzi [9]) [%]	inhibition at 2 h, 10 µM (hERG (KCNH2)) [%]	Activity (Trypanosoma brucei [10]) [%]	Activity (Trypanosoma brucei [11]) [%]	PF (Trypanosoma brucei [12])	viability at 72 h, 100 µM [13] [%]	selectivity ratio [14]	other results
-8.76	3.99	14.8	1870	-43.2	-12.2	-43.1	-0.31	NC(=S)N/N=C/c1ccco1	112	106	124	> 44000	-4.4	93.6	-7.97	3.33	24	0.87	92.9	> 1	inhibition of growth at 50 µM (Leishmania infantum): 26.9%; growth inhibition (GI) (Trypanosoma brucei [15]): inactive; inhibition at 0.5 h, 10 µM (CYP3A4): -12.2%
-5.47	8.92	9.09	1590	-36.7	9.11	3.17	18.3	NC(=S)N/N=C/C=C/c1ccccc1	76.1	82.8	129	> 44000	-2.97	94.6	7.23	11.33	84.5	2.37	44.1	> 1	inhibition of growth at 50 µM (Leishmania infantum): 45.9%; EC50 (Trypanosoma brucei [16]): 16900 nM; inhibition of growth at 50 µM (Trypanosoma brucei [15]): 91.7%; inhibition at 0.5 h, 10 µM (CYP3A4): -13.1%
-16.2	14.9	18.4	2290	-35.9	-7.51	-14.4	66.6	N/C(S)=N/N=C/c1cccc(Br)c1	57.3	120	130	> 44000	0.71	90.8	10.7	0.83	61.17	2.44	79.3	> 1	growth inhibition (GI) (Leishmania infantum): inactive; inhibition of growth at 50 µM (Trypanosoma brucei [15]): 44.1%; inhibition at 0.5 h, 10 µM (CYP3A4): -19.8%
